Converted amounts (≈) assume the structure as drawn. The source made the active and inactive calls. The calls are words filed in the database; no cut-off is given here.

A word on the MIC: it is the lowest concentration found to suppress growth. The term IC50 denotes the point on the concentration scale where inhibition reaches its midpoint. Low values mean inhibition by little substance, high ones a need for much substance. In general, IC90 refers to the concentration needed for an effect of 90%. A lower IC90 goes with an effect from little substance.

A short description of data set [1]: Cytotoxicity against mouse J774 cells assessed as cell viability at 10-fold above MIC relative to control. The class given is cell-based. As to conditions: read-out: Activity. Put shortly:
(§1)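 Uninfected J774 macrophages run in parallel to the infection assay (RPMI 1640, 1% FBS, 37 °C, 5% CO2), exposed to the same three concentrations (mid bracketing primary-screen MIC, ten-fold below and above); MTT proliferation read-out reported as percent viability.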

The subject of data set [2] is Mycobacterium tuberculosis. The experiment in a line: Antimicrobial activity against Mycobacterium tuberculosis H37Rv SRI 1345 assessed as growth inhibition after 7 days by broth microdilution assay. The class given is functional. As to conditions: H37Rv SRI 1345, 168 h. The gist of the method: (§2)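 Broth microdilution per CLSI in Middlebrook 7H9 + OADC; ten two-fold dilutions; inoculum targeted 1.0 × 10^6 CFU/mL M. tuberculosis; 37 °C, ~90% humidity, 7 days. Wells scored visually for turbidity, partial or complete clearing; MIC = lowest concentration visually inhibiting growth; percent inhibition at the MIC also recorded. Duplicates; rifampin or isoniazid positive control, medium-only and organism-only controls.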

The test system of data set [3] is Mycobacterium tuberculosis. The experiment in a line: Antimicrobial activity against Mycobacterium tuberculosis H37Rv SRI 1345 infected in mouse J774 cells assessed as intracellular growth inhibition at MIC after 7 days relative to control. Format: functional. The gist of the method: (§3)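 Murine J774 cells in RPMI 1640 + L-glutamine/FBS, 37 °C, 5% CO2; seeded 2.0 × 10^5 per well in 10% FBS, overnight, then 1% FBS to halt division. After 24 h infected with H37Rv at MOI 5 for 4 h, washed; drug at three concentrations (mid bracketing primary-screen MIC, ten-fold below and above) for 7 days. SDS lysis, DNase, plating on 7H10 for CFU; log reduction day 0 to day 7; duplicates, rifampin control.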

In data set [4] the test system is Mycobacterium tuberculosis. The experiment in a line: Antimicrobial activity against Mycobacterium tuberculosis H37Rv SRI 1345 infected in mouse J774 cells assessed as intracellular growth inhibition at 10-fold below MIC after 7 days relative to control. Format: functional. Put shortly: as §3
The nature of data set [5]: Cytotoxicity against mouse J774 cells assessed as cell viability at 10-fold below MIC relative to control. The class given is cell-based. As to conditions: read-out: Activity. The gist of the method:
as §1

Data set [6] concerns Mycobacterium tuberculosis. As to the kind of experiment: Antimicrobial activity against Mycobacterium tuberculosis H37Rv SRI 1345 incubated for 7 days under aerobic condition by low-oxygen recovery assay. Format: functional, organism-based.
In data set [7] the test system is Mycobacterium tuberculosis. The experiment in a line: Antimicrobial activity against Mycobacterium tuberculosis H37Rv SRI 1345 infected in mouse J774 cells assessed as intracellular growth inhibition at 10-fold above MIC after 7 days relative to control. The class given is functional. The gist of the method: as §3
Data set [8] relates to Mycobacterium tuberculosis. As to the kind of experiment: Antimicrobial activity against Mycobacterium tuberculosis H37Rv SRI 1345 assessed as growth inhibition at MIC after 7 days by broth microdilution assay relative to control. Format: functional. The gist of the method: as §2
In general terms: Broth dilution looks for growth in wells or tubes with falling amounts of substance.

The subject of data set [9] is Mycobacterium tuberculosis. The experiment in a line: Antimicrobial activity against Mycobacterium tuberculosis H37Rv after 7 days by BacTiter-Glo assay. As to conditions: 168 h. The class given is functional, organism-based. Put shortly: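 H37Rv in 384-well format, 10-point dose response, compounds serially diluted 1:2 from 100 thru 0.195 (top of range); DMSO carrier as 100% growth control, high amikacin as background, lower amikacin (MIC-approximating) control. After 7 days, equilibrated to room temperature, BacTiter-Glo added, 20 min at room temperature, luminescence (ATP) read.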

Data set [10] can be described thus: Cytotoxicity against mouse J774 cells assessed as cell viability at MIC relative to control. As to conditions: read-out: Activity. Format: cell-based. The gist of the method:
as §1

The test system of data set [11] is Mycobacterium tuberculosis. The experiment in a line: Antimicrobial activity against Mycobacterium tuberculosis H37Rv SRI 1345 incubated for 7 days under anaerobic condition followed by exposure to gaseous condition measured after 7 days by low-oxygen recovery assay. Format: functional, organism-based. Put shortly: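 Microplates set up as for MIC testing, then held anaerobically (automated jar gassing) 7 days at 37 °C, moved to ambient air with 5% CO2 for 7 days; wells scored visually for turbidity/clearing. Result = lowest concentration visually inhibiting growth. Duplicates with sterility, growth and rifampin or isoniazid controls.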

In data set [12] the test system is Mycobacterium tuberculosis. The experiment in a line: Bactericidal activity against Mycobacterium tuberculosis H37Rv SRI 1345 after 18 to 24 hrs. Format: functional. As to conditions: for MBC: Mycobacterium tuberculosis, H37Rv SRI 1345, read-out: MBC99.9. Put shortly:
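Following MIC testing, diluted aliquots from wells lacking macroscopic growth plated on Middlebrook 7H10 agar, 16–21 days at 37 °C, colonies counted. MBC = lowest concentration giving 99.9% kill over the MIC period (18–24 h); >40 colonies taken as rejection value; uncountable plates reported TNTC.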

Turning to `O=[N+]([O-])c1ccc2nc3c(c(-c4ccccc4)c2c1)CCCC3`, the viability in data set [1] is 25%; in data set [5], 67%; in data set [10], 63%. In addition, the MIC in data set [2] was 12.5 µg/mL (≈ 41.1 µM). In addition, the entries for the “fold change (FC)” value in data set [3], in data set [4] and in [7] were 1.25, 1.8 and 1.72, respectively. Also, the outcome in data set [6] and in data set [11] was Active. Also, the “growth inhibition (GI)” value in [8] is reported as 52%. Half-maximal inhibition in data set [9] (IC50) was put at 44.4 µM. Also, the IC90 in data set [9] was > 100 µM.
As to `O=[N+]([O-])c1ccc2nc3c(c(-c4ccccc4)c2c1)CCCCC3`, the viability in [1] is < 10%; in data set [5], 82%; in data set [10] it was 79%. Moreover, the MIC in [2] stood at 75 µg/mL (≈ 236 µM). Moreover, the figures for the “fold change (FC)” value in data set [3], in [4] and in data set [7] were 1.19, 1.24 and 1.41, respectively. The result in data set [6] and in data set [11] was Active. In addition, the “growth inhibition (GI)” value in data set [8] came out at 76%. Also, the IC50 in data set [9] was 61.9 µM. Besides, the IC90 in data set [9] came to 95.4 µM.
For `CC1(C)CC(=O)c2c(nc3ccc([N+](=O)[O-])cc3c2-c2ccccc2)C1`, in data set [9], the IC50 is > 100 µM and the concentration for an effect of 90% (IC90) is > 100 µM.
In data set [9], `NCC[C@H](O)C(=O)N[C@@H]1C[C@H](N)[C@@H](O[C@H]2O[C@H](CN)[C@@H](O)[C@H](O)[C@H]2O)[C@H](O)[C@H]1O[C@H]1O[C@H](CO)[C@@H](O)[C@H](N)[C@H]1O` [AMIKACIN] had an IC50 of 0.07 µM and an IC90 of 0.08 µM.
For `N[C@@H]1CONC1=O` [CYCLOSERINE], in that order: 12.5 µM and 13.5 µM.
Consider `Clc1ccc2nc3c(c(-c4ccccc4)c2c1)CCCCC3`, for which, in data set [9], the IC50 is > 100 µM and the IC90 was > 100 µM.
For `CC[C@@H](CO)NCCN[C@@H](CC)CO` [ETHAMBUTOL], in data set [9], the IC50 is < 1.56 µM and the IC90 is 32.8 µM.
For `Clc1ccc2nc3c(c(-c4ccccc4)c2c1)Cc1ccccc1-3`, in that order: > 100 µM and > 100 µM.
For `O=C1c2ccccc2-c2nc3ccc([N+](=O)[O-])cc3c(-c3ccccc3)c21`, in that order: > 100 µM and > 100 µM.
For `NNC(=O)c1ccncc1` [ISONIAZID], in that order: 0.18 µM and 0.29 µM.
Take `CCc1nc(N)nc(N)c1-c1ccc(Cl)cc1` [PYRIMETHAMINE]: in data set [9], inhibition was half-maximal at 5 µM (IC50) and the IC90 came out at 5 µM.
On to `Clc1ccc2nc3c(c(-c4ccccc4)c2c1)-c1ccccc1C3`, for which, in [9], the IC50 is > 100 µM and the IC90 was > 100 µM.
Turning to `Clc1ccc2nc3c(c(-c4ccccc4)c2c1)CCC3`, the viability is < 10% in data set [1], 86% in data set [5] and 79% in data set [10]. The MIC in data set [2] stood at 12.5 µg/mL (≈ 44.7 µM). Also, the “fold change (FC)” value in [3] came to 1.82; in data set [4] it was 1; in data set [7] it was 3.12. The CFU in data set [12] was found to be 0. Besides, the MBC in [12] came to 50 µg/mL (≈ 179 µM). The result in [6] and in data set [11] was Active. The “growth inhibition (GI)” value in data set [8] is reported as 88%. Further, inhibition in [9] was half-maximal at 73.4 µM (IC50). The IC90 in data set [9] is > 100 µM.
Take `CC1(C)CC(=O)c2c(nc3ccc(Cl)cc3c2-c2ccccc2)C1`: in [9], the IC50 was > 100 µM and the IC90 is > 100 µM.
For `O=C1c2ccccc2-c2nc3ccc(Cl)cc3c(-c3ccccc3)c21`, in data set [9], the IC50 is > 100 µM and the IC90 is > 100 µM.
As to `CO[C@H]1/C=C/O[C@@]2(C)Oc3c(C)c(O)c4c(O)c(c(/C=N/N5CCN(C)CC5)c(O)c4c3C2=O)NC(=O)/C(C)=C\C=C\[C@H](C)[C@H](O)[C@@H](C)[C@@H](O)[C@@H](C)[C@H](OC(C)=O)[C@@H]1C` [RIFAMPIN], the viability in data set [1] is 78%; in [5], 82%; in [10], 86%. Also, the MIC in data set [2] was determined as 0.049 µg/mL (≈ 0.0595 µM). In addition, the “fold change (FC)” value in data set [3] worked out at 1.83; in data set [4], 0.46; in [7] it was 1.85. In data set [12], this compound displayed a CFU of 39. Moreover, the MBC in [12] turned out to be 1.56 µg/mL (≈ 1.9 µM). The “growth inhibition (GI)” value in data set [8] came out at 65%. The compound further yielded an IC50 in [9] of 0.02 µM. The compound also showed an IC90 in data set [9] of 0.02 µM.
On to `O=[N+]([O-])c1ccc2nc3c(c(-c4ccccc4)c2c1)Cc1ccccc1-3`, for which, in data set [9], the IC50 was > 100 µM and the IC90 is > 100 µM.
For the compound `Clc1ccc2nc3c(c(-c4ccccc4)c2c1)CCCC3`, in data set [9], the IC50 was > 100 µM and the IC90 is > 100 µM.

The values are drawn from ChEMBL document CHEMBL3112573, “Design, synthesis and evaluation of acridine and fused-quinoline derivatives as potential anti-tuberculosis agents” (Eur J Med Chem, 2014).
